# Experimental data: ChEMBL document CHEMBL1127651, “Molecular requirements for the inhibition of the tetracycline antiport protein and the effect of potent inhibitors on the growth of tetracycline-resistant bacteria” (J Med Chem, 1994)
# Calls of active or inactive are those of the source. The rule behind the calls is not given here.
# Key:
# [1] = test system: Escherichia coli; experiment: (§1) Inhibitory activity against tetracycline uptake in everted membrane vesicles derived from Tc-resistant Escherichia coli bearing class B tetracycline resistance efflux protein (Tet); format: functional
# Method in brief: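 Everted inner membrane vesicles from E. coli D1-209 carrying plasmid R222 (class B Tc determinant on Tn10), energized with Li lactate; test compound added together with [³H]Tc. Accumulated [³H]Tc read at 2.5 min after energization, compared with uptake without analogue; CCCP-deenergized vesicles served as the negative control. IC50 = concentration giving 50% inhibition of uptake. Separately screened for disruption of the pH gradient by acridine orange fluorescence in vesicles from isogenic Tc-susceptible cells.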
# [2] = test system: Escherichia coli; experiment: Minimum inhibitory activity against tetracycline-susceptible Escherichia coli strain ML308-225; format: functional
# Method in brief: (§2)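 Broth dilution MIC in Luria broth. Two-fold dilutions from a 10 mg/mL stock in H₂O or 1:1 H₂O/MeOH, test range 200–0.030 µg/mL, incubated 18–20 h at 37 °C. MIC = lowest amount inhibiting growth.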
# [3] = test system: Escherichia coli; experiment: Minimum inhibitory activity against tetracycline-susceptible Escherichia coli strain D31m4 (Tet B on plasmid pHCMI); format: functional; conditions: in the assay text read “tetracycline-resistant” for “tetracycline-susceptible”
# Method in brief: (§3)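 Inoculum about 10⁶ cfu/mL into two-fold dilutions from 200 to 0.030 µg/mL, made from a 10 mg/mL stock in H₂O or 1:1 H₂O/MeOH. Incubated 18–20 h at 37 °C; MIC = amount inhibiting growth.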
# [4] = test system: Escherichia coli; experiment: Minimum inhibitory activity against tetracycline-susceptible Escherichia coli strain D31m4; format: functional; method in brief: as §2
# [5] = test system: Enterococcus faecalis; experiment: Minimum inhibitory activity against tetracycline-susceptible Enterococcus faecalis strain ATCC 9790; format: functional; method in brief: as §2
# [6] = test system: Enterococcus faecalis; experiment: Minimum inhibitory activity against tetracycline-susceptible Enterococcus faecalis strain ATCC 9790 (Tet L on plasmid MV158); format: functional; conditions: in the assay text read “tetracycline-resistant” for “tetracycline-susceptible”; method in brief: as §3
# [7] = test system: Escherichia coli; experiment: Minimum inhibitory activity against tetracycline-susceptible Escherichia coli strain ML308-225 (Tet B on plasmid R222); format: functional; method in brief: as §3
# [8] = test system: Staphylococcus aureus; experiment: Minimum inhibitory activity against tetracycline-susceptible Staphylococcus aureus strain RN450; format: functional; method in brief: as §2
# [9] = test system: Staphylococcus aureus; experiment: Minimum inhibitory activity against tetracycline-susceptible Staphylococcus aureus strain RN450 (Tet K on plasmid pT181); format: functional; method in brief: as §3
# [10] = test system: Escherichia coli; experiment: Minimum inhibitory activity against tetracycline-susceptible Escherichia coli strain ML308-225 (Tet B on plasmid R222) in combination with doxycycline; No effect; format: functional, organism-based
# [11] = test system: Escherichia coli; experiment: Minimum inhibitory activity against tetracycline-susceptible Escherichia coli strain ML308-225 (Tet A on plasmid pIP15); format: functional; method in brief: as §3
# [12] = test system: Escherichia coli; experiment: Minimum inhibitory activity against tetracycline-susceptible Escherichia coli strain ML308-225 (Tet B on plasmid R222) in combination with doxycycline; no effect; format: functional, organism-based
# [13] = test system: Escherichia coli; experiment: Growth inhibitory activity against tetracycline-resistant ML308-225 bacterial strain of Escherichia coli; format: functional, organism-based
# Method in brief: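 MIC by two-fold broth dilution in Luria broth from a 10 mg/mL stock, test range 200 to 0.030 µg/mL. Compounds dissolved in H2O or 1:1 H2O/MeOH. Inoculum about 10⁶ cfu/mL. Incubated 18–20 h at 37 °C. MIC taken as the lowest amount that inhibited growth.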
# [14] = test system: Escherichia coli; experiment: as §1; format: functional; remark: listed apart in the source
# Method in brief: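 Everted inner-membrane vesicles from E. coli D1-209 carrying plasmid R222 (class B Tet on Tn10). Vesicles energized with Li lactate and given [³H]Tc together with the analogue. Accumulation read at 2.5 min against uptake without analogue. CCCP-deenergized vesicles served as negative control. IC50 is the concentration giving 50% inhibition of [³H]Tc uptake.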
smiles,measurement,setting,value
O=CCC1CC(=O)c2c(O)cccc2S1 (stereo unspecified),IC50,[1],> 75 µM
CC1CC(=O)C2=C(O)c3c(O)ccc(O)c3CC2C1 (stereo unspecified),IC50,[1],> 130 µM
COc1cccc2c1C(=O)c1c(O)c3c(c(O)c1C2=O)C[C@@](O)(C(=O)CO)C[C@@H]3O[C@H]1C[C@H](N)[C@H](O)[C@H](C)O1 [DOXORUBICIN],IC50,[1],> 75 µM
CCCSC[C@H]1c2cccc(O)c2C(=O)C2=C(O)[C@]3(O)C(O)=C(C(N)=O)C(=O)[C@@H](N(C)C)C3[C@@H](O)C21 (stereo partly specified),MIC,[2],40 µg/mL
same,MIC,[3],12.5 µg/mL
same,MIC,[4],10 µg/mL
same,MIC,[5],1.25 µg/mL
same,MIC,[6],1.56 µg/mL
same,MIC,[7],> 50 µg/mL
same,MIC,[8],0.6 µg/mL
same,MIC,[9],12.5 µg/mL
same,MIC,[10],inactive
same,MIC,[11],> 50 µg/mL
COC(=O)C12Oc3ccc(-c4ccc5c(c4O)C(O)=C4C(=O)CC(C)C(O)C4(C(=O)OC)O5)c(O)c3C(O)=C1C(=O)CC(C)C2O (stereo unspecified),IC50,[1],> 75 µM
CN(C)[C@@H]1C(=O)C(C(N)=O)=C(O)[C@@]2(O)C(O)=C3C(=O)c4c(O)cccc4[C@H](CSCCCCl)C3[C@H](O)C12 (stereo partly specified),MIC,[2],10 µg/mL
same,MIC,[3],6.25 µg/mL
same,MIC,[4],2.5 µg/mL
same,MIC,[5],0.6 µg/mL
same,MIC,[6],1.56 µg/mL
same,IC50,[1],0.6 µM
same,MIC,[7],> 50 µg/mL
same,MIC,[8],0.6 µg/mL
same,MIC,[9],6.25 µg/mL
same,MIC,[10],inactive
same,MIC,[11],50 µg/mL
CN(C)[C@@H]1C(=O)C(C(N)=O)=C(O)[C@@]2(O)C(O)=C3C(=O)c4c(O)cccc4SC3CC12 (stereo partly specified),IC50,[1],4.6 µM
COc1cc(O)c2c(c1)C(=O)c1cc3c(c(O)c1C2=O)C(OC1OC(C)C(OC)C(O)C1OC)C(OC)C(C)(O)C3=O (stereo unspecified),IC50,[1],> 75 µM
CN(C)[C@@H]1C(=O)C(C(N)=O)=C(O)[C@@]2(O)C(O)=C3C(=O)c4c(O)cccc4[C@H](CSCCC(=O)O)C3CC12 (stereo partly specified),MIC,[12],inactive
same,MIC,[2],> 40 µg/mL
same,MIC,[3],> 50 µg/mL
same,MIC,[4],20 µg/mL
same,MIC,[5],10 µg/mL
same,MIC,[6],3.12 µg/mL
same,MIC,[7],> 50 µg/mL
same,MIC,[8],2.5 µg/mL
same,MIC,[9],12.5 µg/mL
same,MIC,[11],> 50 µg/mL
CC(=O)C1CCC2C(=O)C3=C(O)c4c(O)ccc(O)c4CC3CC2C1 (stereo unspecified),IC50,[1],> 75 µM
Cc1cc(O)c2c(c1O)C(=O)c1cc(O)cc(O)c1C2=O [CATENARIN],IC50,[1],> 150 µM
O=CCC1CC(=O)c2c(O)ccc(Cl)c2S1 (stereo unspecified),IC50,[1],> 75 µM
COC(C(=O)[C@@H](O)C(C)O)C1Cc2cc3cc(O)c(C)c(O)c3c(O)c2C(=O)C1O (stereo partly specified),IC50,[1],> 100 µM
CC(=O)OC1=C(Sc2ccccc2)C[C@H]2Cc3cc4cccc(O)c4c(O)c3C(=O)[C@H]2C1,IC50,[1],> 150 µM
COc1ccc(Cl)c2c1C(=O)CC(CC(=O)O)S2 (stereo unspecified),IC50,[1],> 150 µM
COc1cc(O)c2c(c1)C(=O)c1cc3c(c(O)c1C2=O)C(OC1OC(C)C(O)C(O)C1OC)C(OC)C(C)(O)C3=O (stereo unspecified),IC50,[1],> 75 µM
COc1cc(O)c2c(c1Cl)CC1CC3[C@H](N(C)C)C(=O)C(C(N)=O)=C(O)[C@@]3(O)C(O)=C1C2=O (stereo partly specified),IC50,[1],19.5 µM
C=C1c2cccc(O)c2C(=O)C2(Cl)C(=O)[C@]3(O)C(O)=C(C(N)=O)C(=O)[C@@H](N(C)C)C3CC12 (stereo partly specified),IC50,[1],> 75 µM
COC(=O)c1c(O)cccc1CC1CC(=O)[C@@]2(O)C(O)=C(C(N)=O)C(=O)[C@@H](N(C)C)C2C1 (stereo partly specified),IC50,[1],> 75 µM
CN(C)[C@@H]1C(=O)C(C(N)=O)=C(O)[C@@]2(O)C(O)=C3C(=O)c4c(ccc([N+](=O)[O-])c4O)CC3CC12 (stereo partly specified),IC50,[1],12.3 µM
CN(C)[C@@H]1C(=O)C(C(N)=O)=C(O)[C@@]2(O)C(O)=C3C(=O)c4c(O)cccc4[C@H](C[S+]([O-])c4ccccc4)C3CC12 (stereo partly specified),IC50,[1],0.7 µM
CN(C)c1ccc(O)c2c1CC1CC3[C@H](N(C)C)C(=O)C(C(N)=O)=C(O)[C@@]3(O)C(O)=C1C2=O (stereo partly specified),IC50,[1],2.3 µM
CN(C)[C@@H]1C(=O)C(C(N)=O)=C(O)[C@@]2(O)C(=O)C3(F)C(=O)c4c(O)cccc4CC3CC12 (stereo partly specified),IC50,[1],> 75 µM
CN(C)[C@@H]1C(=O)C(C(N)=O)=C(O)[C@@]2(O)C(O)=C3C(=O)c4c(O)cccc4[C@H](CS)C3[C@H](O)C12 (stereo partly specified),IC50,[1],4.6 µM
C[C@H]1c2cccc(O)c2C(=O)C2=C(O)[C@]3(O)C(=O)C(C(N)=O)=C(O)[C@@H](N(C)C)[C@@H]3[C@@H](O)[C@@H]21.O [DOXYCYCLINE],MIC,[3],12.5 µg/mL
same,IC50,[13],9.2 µM
same,MIC,[4],0.5 µg/mL
same,MIC,[5],0.25 µg/mL
same,MIC,[6],6.25 µg/mL
same,IC50,[1],> 75 µM
same,MIC,[7],> 50 µg/mL
same,MIC,[8],0.25 µg/mL
same,MIC,[9],12.5 µg/mL
same,MIC,[14],0.5 µg/mL
same,MIC,[11],50 µg/mL
O=C(O)CC1CC(=O)c2c(O)ccc(Cl)c2S1 (stereo unspecified),IC50,[1],> 150 µM
CC(=O)OC1=CC[C@H]2CC3C(=C(O)c4c(O)cccc4C3O[Si](C)(C)C(C)(C)C)C(=O)[C@H]2C1 (stereo partly specified),IC50,[1],> 150 µM
CN(C)[C@@H]1C(=O)C(C(N)=O)=C(O)[C@@]2(O)C(=O)C3C(=O)c4c(O)ccc(Cl)c4[C@@](C)(O)C3CC12 (stereo partly specified),IC50,[1],> 75 µM
CN(C)c1ccc2c(c1O)C(=O)C1=C(O)[C@]3(O)C(O)=C(C(N)=O)C(=O)[C@@H](N(C)C)C3CC1C2 (stereo partly specified),IC50,[1],15.4 µM
COC(C(=O)[C@@H](O)[C@@H](C)O)C1Cc2cc3cc(O)cc(O)c3c(O)c2C(=O)C1O (stereo partly specified),IC50,[1],> 100 µM
O=C1c2ccc(O)c(O)c2C(=O)c2c(O)ccc(O)c21 [QUINALIZARIN],IC50,[1],> 150 µM
CC(=O)SC[C@H]1c2cccc(O)c2C(=O)C2=C(O)[C@]3(O)C(O)=C(C(N)=O)C(=O)[C@@H](N(C)C)C3[C@@H](O)C21 (stereo partly specified),IC50,[1],4.6 µM
CC(=O)Oc1cccc2c1C(=O)C1=C(O)[C@]3(OC(C)=O)C(O)=C(C(N)=O)C(=O)[C@@H](N(C)C)C3CC1[C@]2(C)O (stereo partly specified),IC50,[1],> 75 µM
